# Source: ChEMBL document CHEMBL1143323, “Oxidosqualene cyclase from Saccharomyces cerevisiae, Trypanosoma cruzi, Pneumocystis carinii and Arabidopsis thaliana expressed in yeast: a model for the development of novel antiparasitic agents” (Bioorg Med Chem Lett, 2009)
# pIC50: −log10 of the molar value.
# Biological target: T1, Lanosterol synthase ERG7 (Saccharomyces cerevisiae S288c, UniProt P38604)
# T1 sequence (P38604 whole entry): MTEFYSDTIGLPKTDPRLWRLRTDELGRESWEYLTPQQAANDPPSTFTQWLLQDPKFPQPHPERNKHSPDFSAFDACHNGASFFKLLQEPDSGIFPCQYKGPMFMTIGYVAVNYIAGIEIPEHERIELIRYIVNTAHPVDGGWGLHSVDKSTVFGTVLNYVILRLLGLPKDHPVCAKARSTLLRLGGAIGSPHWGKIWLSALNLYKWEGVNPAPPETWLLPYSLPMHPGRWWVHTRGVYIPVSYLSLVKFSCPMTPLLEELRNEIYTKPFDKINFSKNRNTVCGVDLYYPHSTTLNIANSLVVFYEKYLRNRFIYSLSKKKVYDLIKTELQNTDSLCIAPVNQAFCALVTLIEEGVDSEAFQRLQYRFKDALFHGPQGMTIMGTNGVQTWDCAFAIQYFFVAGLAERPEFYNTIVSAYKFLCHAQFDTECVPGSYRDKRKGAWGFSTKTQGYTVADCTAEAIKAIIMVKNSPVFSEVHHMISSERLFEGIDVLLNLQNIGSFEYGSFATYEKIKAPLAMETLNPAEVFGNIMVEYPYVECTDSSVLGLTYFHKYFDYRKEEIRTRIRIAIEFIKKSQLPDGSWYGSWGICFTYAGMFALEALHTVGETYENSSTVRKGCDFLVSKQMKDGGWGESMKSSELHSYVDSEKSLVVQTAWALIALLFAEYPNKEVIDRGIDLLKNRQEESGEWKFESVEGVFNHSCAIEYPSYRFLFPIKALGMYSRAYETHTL
# Assay: Inhibition of yeast OSC expressed in Saccharomyces cerevisiae SMY8
# How it was run: (§1)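 Cell-free homogenates of recombinant OSC-defective S. cerevisiae SMY8 strains, each expressing one OSC: lanosterol cyclase from S. cerevisiae, T. cruzi or P. carinii, or cycloartenol cyclase from A. thaliana. Cyclase activity was measured in homogenates with inhibitor present and IC50 derived. Values are means of two separate experiments, each with duplicate incubations; maximum deviation from the mean under 10%.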
row,Structure (SMILES),pIC50
1,C=CCN(C)CCCCCCOc1ccc2c(-c3ccc(Br)cc3)nn(C)c2c1,6.54
2,C=CCN(C)CCCCCCOc1ccc(C(=O)c2ccc(Br)cc2)c(F)c1,6.68
3,CN(C/C=C/COc1ccc(C(=O)c2ccc(Br)cc2)cc1)C1CC1,6.74
4,CCN(CC#Cc1ccc2c(-c3ccc(Br)cc3)nsc2c1)CCO,6.52
5,CCN(CCO)CCCC#Cc1ccc2c(-c3ccc(Br)cc3)nsc2c1,5.30
6,C=CCN(C)CCCCC[C@H]1CC[C@H](N(C)C(=O)Oc2ccc(C(F)(F)F)cc2)CC1,7.30
7,CCN(CCO)CCCCC[C@H]1CC[C@H](N(C)C(=O)Oc2ccc(Cl)cc2)CC1,7.00
8,C=CCN(C)CCCCCCOc1ccc2c(-c3ccc(Br)cc3)nsc2c1,7.15

# Next, values leading:
row,pIC50,Structure (SMILES)
1,5.82,CN([C@H]1CC[C@H](CCCCCN(CCO)CCO)CC1)S(=O)(=O)c1ccc(C(F)(F)F)cc1
2,5.15,CCN(CC)C(C)(C)CCCC[C@H]1CC[C@H](N(C)S(=O)(=O)c2ccc(C(F)(F)F)cc2)CC1
3,6.30,CCN(CC)C1(CCCC[C@H]2CC[C@H](N(C)S(=O)(=O)c3ccc(C(F)(F)F)cc3)CC2)CC1
4,6.52,C=CCN(C)CCCCC[C@H]1CC[C@H](N(C)S(=O)(=O)c2ccc(C(F)(F)F)cc2)CC1
5,5.44,CCN(CC)CCCCC[C@H]1CC[C@H](N(C)S(=O)(=O)c2ccc(C(F)(F)F)cc2)CC1

# System: not listed separately
# Assay: Inhibition of Trypanosoma cruzi OSC expressed in Saccharomyces cerevisiae SMY8
# How it was run: as §1
row,Structure (SMILES),pIC50
1,C=CCN(C)CCCCCCOc1ccc2c(-c3ccc(Br)cc3)nn(C)c2c1,5.52
2,CN([C@H]1CC[C@H](CCCCCN(CCO)CCO)CC1)S(=O)(=O)c1ccc(C(F)(F)F)cc1,5.57
3,C=CCN(C)CCCCCCOc1ccc(C(=O)c2ccc(Br)cc2)c(F)c1,6.05
4,CCN(CC)C(C)(C)CCCC[C@H]1CC[C@H](N(C)S(=O)(=O)c2ccc(C(F)(F)F)cc2)CC1,< 4.00
5,CN(C/C=C/COc1ccc(C(=O)c2ccc(Br)cc2)cc1)C1CC1,5.82
6,CCN(CC)C1(CCCC[C@H]2CC[C@H](N(C)S(=O)(=O)c3ccc(C(F)(F)F)cc3)CC2)CC1,6.40
7,CCN(CC#Cc1ccc2c(-c3ccc(Br)cc3)nsc2c1)CCO,5.64
8,C=CCN(C)CCCCC[C@H]1CC[C@H](N(C)S(=O)(=O)c2ccc(C(F)(F)F)cc2)CC1,6.52
9,CCN(CCO)CCCC#Cc1ccc2c(-c3ccc(Br)cc3)nsc2c1,< 5.00
10,C=CCN(C)CCCCC[C@H]1CC[C@H](N(C)C(=O)Oc2ccc(C(F)(F)F)cc2)CC1,7.15
11,CCN(CCO)CCCCC[C@H]1CC[C@H](N(C)C(=O)Oc2ccc(Cl)cc2)CC1,5.70
12,C=CCN(C)CCCCCCOc1ccc2c(-c3ccc(Br)cc3)nsc2c1,6.47
13,CCN(CC)CCCCC[C@H]1CC[C@H](N(C)S(=O)(=O)c2ccc(C(F)(F)F)cc2)CC1,5.62

# System: not listed separately
# Assay: Inhibition of Pneumocystis carinii OSC expressed in Saccharomyces cerevisiae SMY8
# How it was run: as §1
row,Structure (SMILES),pIC50
1,C=CCN(C)CCCCCCOc1ccc2c(-c3ccc(Br)cc3)nn(C)c2c1,< 5.30
2,C=CCN(C)CCCCCCOc1ccc(C(=O)c2ccc(Br)cc2)c(F)c1,6.47
3,CN(C/C=C/COc1ccc(C(=O)c2ccc(Br)cc2)cc1)C1CC1,6.70
4,CCN(CC#Cc1ccc2c(-c3ccc(Br)cc3)nsc2c1)CCO,6.10
5,CCN(CCO)CCCC#Cc1ccc2c(-c3ccc(Br)cc3)nsc2c1,5.65
6,C=CCN(C)CCCCC[C@H]1CC[C@H](N(C)C(=O)Oc2ccc(C(F)(F)F)cc2)CC1,6.47
7,CCN(CCO)CCCCC[C@H]1CC[C@H](N(C)C(=O)Oc2ccc(Cl)cc2)CC1,5.60
8,C=CCN(C)CCCCCCOc1ccc2c(-c3ccc(Br)cc3)nsc2c1,6.64

# The next lines start with the values.
row,pIC50,Structure (SMILES)
1,6.40,CN([C@H]1CC[C@H](CCCCCN(CCO)CCO)CC1)S(=O)(=O)c1ccc(C(F)(F)F)cc1
2,6.00,CCN(CC)C(C)(C)CCCC[C@H]1CC[C@H](N(C)S(=O)(=O)c2ccc(C(F)(F)F)cc2)CC1
3,5.89,CCN(CC)C1(CCCC[C@H]2CC[C@H](N(C)S(=O)(=O)c3ccc(C(F)(F)F)cc3)CC2)CC1
4,6.92,C=CCN(C)CCCCC[C@H]1CC[C@H](N(C)S(=O)(=O)c2ccc(C(F)(F)F)cc2)CC1
5,6.22,CCN(CC)CCCCC[C@H]1CC[C@H](N(C)S(=O)(=O)c2ccc(C(F)(F)F)cc2)CC1

# Biological target: Cycloartenol synthase (Arabidopsis thaliana, UniProt P38605)
# Assay: Inhibition of Arabidopsis thaliana cycloartenol synthase expressed in Saccharomyces cerevisiae SMY8
# How it was run: as §1
# Cycloartenol synthase, sequence (P38605 whole entry): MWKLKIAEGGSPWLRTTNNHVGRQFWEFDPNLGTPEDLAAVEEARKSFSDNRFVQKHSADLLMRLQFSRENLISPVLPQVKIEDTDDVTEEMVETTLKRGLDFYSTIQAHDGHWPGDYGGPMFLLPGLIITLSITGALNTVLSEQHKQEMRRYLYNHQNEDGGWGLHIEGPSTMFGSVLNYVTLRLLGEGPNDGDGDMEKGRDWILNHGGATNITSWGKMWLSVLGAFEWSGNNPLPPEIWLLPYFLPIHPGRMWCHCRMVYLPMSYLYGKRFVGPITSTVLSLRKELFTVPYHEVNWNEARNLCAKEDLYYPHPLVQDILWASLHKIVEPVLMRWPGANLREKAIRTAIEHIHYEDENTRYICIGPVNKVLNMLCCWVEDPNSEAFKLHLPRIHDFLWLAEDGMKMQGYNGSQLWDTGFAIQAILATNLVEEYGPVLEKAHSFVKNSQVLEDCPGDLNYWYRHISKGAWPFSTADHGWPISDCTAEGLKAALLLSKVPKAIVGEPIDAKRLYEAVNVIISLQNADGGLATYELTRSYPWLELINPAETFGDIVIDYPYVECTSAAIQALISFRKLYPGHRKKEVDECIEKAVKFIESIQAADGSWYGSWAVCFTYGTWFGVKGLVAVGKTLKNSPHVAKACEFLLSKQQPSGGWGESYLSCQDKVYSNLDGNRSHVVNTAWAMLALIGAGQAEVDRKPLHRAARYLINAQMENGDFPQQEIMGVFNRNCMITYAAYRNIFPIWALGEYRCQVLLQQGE
row,Structure (SMILES),pIC50
1,C=CCN(C)CCCCCCOc1ccc2c(-c3ccc(Br)cc3)nn(C)c2c1,5.59
2,C=CCN(C)CCCCCCOc1ccc(C(=O)c2ccc(Br)cc2)c(F)c1,5.76
3,CN(C/C=C/COc1ccc(C(=O)c2ccc(Br)cc2)cc1)C1CC1,6.59
4,CCN(CC#Cc1ccc2c(-c3ccc(Br)cc3)nsc2c1)CCO,6.26
5,CCN(CCO)CCCC#Cc1ccc2c(-c3ccc(Br)cc3)nsc2c1,5.77
6,C=CCN(C)CCCCC[C@H]1CC[C@H](N(C)C(=O)Oc2ccc(C(F)(F)F)cc2)CC1,6.00
7,CCN(CCO)CCCCC[C@H]1CC[C@H](N(C)C(=O)Oc2ccc(Cl)cc2)CC1,6.15
8,C=CCN(C)CCCCCCOc1ccc2c(-c3ccc(Br)cc3)nsc2c1,6.02

# The next lines start with the values.
row,pIC50,Structure (SMILES)
1,5.82,CN([C@H]1CC[C@H](CCCCCN(CCO)CCO)CC1)S(=O)(=O)c1ccc(C(F)(F)F)cc1
2,5.39,CCN(CC)C(C)(C)CCCC[C@H]1CC[C@H](N(C)S(=O)(=O)c2ccc(C(F)(F)F)cc2)CC1
3,6.49,CCN(CC)C1(CCCC[C@H]2CC[C@H](N(C)S(=O)(=O)c3ccc(C(F)(F)F)cc3)CC2)CC1
4,6.36,C=CCN(C)CCCCC[C@H]1CC[C@H](N(C)S(=O)(=O)c2ccc(C(F)(F)F)cc2)CC1
5,6.00,CCN(CC)CCCCC[C@H]1CC[C@H](N(C)S(=O)(=O)c2ccc(C(F)(F)F)cc2)CC1

# Biological target: T2, Lanosterol synthase (Homo sapiens, UniProt P48449)
# T2 sequence (P48449 whole entry): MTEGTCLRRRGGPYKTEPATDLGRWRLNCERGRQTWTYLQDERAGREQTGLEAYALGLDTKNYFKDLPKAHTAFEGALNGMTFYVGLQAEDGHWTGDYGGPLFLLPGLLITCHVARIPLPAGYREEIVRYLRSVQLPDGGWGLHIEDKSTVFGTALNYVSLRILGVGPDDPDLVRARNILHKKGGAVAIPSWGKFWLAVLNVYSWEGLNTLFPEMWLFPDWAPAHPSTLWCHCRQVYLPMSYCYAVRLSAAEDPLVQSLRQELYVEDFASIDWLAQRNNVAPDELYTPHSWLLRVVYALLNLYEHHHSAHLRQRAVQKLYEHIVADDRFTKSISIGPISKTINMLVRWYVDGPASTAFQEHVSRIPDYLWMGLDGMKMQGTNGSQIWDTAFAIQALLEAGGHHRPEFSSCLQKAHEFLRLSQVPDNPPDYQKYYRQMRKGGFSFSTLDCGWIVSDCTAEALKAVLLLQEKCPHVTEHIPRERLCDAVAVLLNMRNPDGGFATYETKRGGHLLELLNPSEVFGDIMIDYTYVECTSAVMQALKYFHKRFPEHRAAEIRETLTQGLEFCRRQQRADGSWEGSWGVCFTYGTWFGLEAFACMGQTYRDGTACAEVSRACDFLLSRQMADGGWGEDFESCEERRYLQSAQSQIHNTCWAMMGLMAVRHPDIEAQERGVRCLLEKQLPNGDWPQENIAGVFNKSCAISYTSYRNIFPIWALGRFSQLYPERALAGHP
# Assay: Inhibition of human OSC expressed in Saccharomyces cerevisiae SMY8
row,Structure (SMILES),pIC50
1,C=CCN(C)CCCCCCOc1ccc2c(-c3ccc(Br)cc3)nn(C)c2c1,5.64
2,CN(C/C=C/COc1ccc(C(=O)c2ccc(Br)cc2)cc1)C1CC1,6.57
3,CCN(CC#Cc1ccc2c(-c3ccc(Br)cc3)nsc2c1)CCO,5.34
4,CCN(CCO)CCCC#Cc1ccc2c(-c3ccc(Br)cc3)nsc2c1,6.64
5,C=CCN(C)CCCCC[C@H]1CC[C@H](N(C)C(=O)Oc2ccc(C(F)(F)F)cc2)CC1,6.85
6,CCN(CCO)CCCCC[C@H]1CC[C@H](N(C)C(=O)Oc2ccc(Cl)cc2)CC1,5.39
7,C=CCN(C)CCCCCCOc1ccc2c(-c3ccc(Br)cc3)nsc2c1,6.80

# The remaining lines, values ahead:
row,pIC50,Structure (SMILES)
1,6.14,CN([C@H]1CC[C@H](CCCCCN(CCO)CCO)CC1)S(=O)(=O)c1ccc(C(F)(F)F)cc1
2,5.31,CCN(CC)C(C)(C)CCCC[C@H]1CC[C@H](N(C)S(=O)(=O)c2ccc(C(F)(F)F)cc2)CC1
3,6.36,CCN(CC)C1(CCCC[C@H]2CC[C@H](N(C)S(=O)(=O)c3ccc(C(F)(F)F)cc3)CC2)CC1
4,7.00,C=CCN(C)CCCCC[C@H]1CC[C@H](N(C)S(=O)(=O)c2ccc(C(F)(F)F)cc2)CC1
5,5.61,CCN(CC)CCCCC[C@H]1CC[C@H](N(C)S(=O)(=O)c2ccc(C(F)(F)F)cc2)CC1
